Active and inactive are the calls of the source.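 How the source made its calls, unless noted: active means viability at or under a set limit in both replicates, limit being median viability minus 3 SD (cut at about 48% in these data, passing the limit was not always enough); inconclusive means at or under the limit in just one replicate; inactive means at or above the limit in both replicates.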
Key:
[1] = SK-BR-3 cell growth inhibitors, pilot screen, 24 h, human (AID 572;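 active means viability at or below 10% of carrier control in both of two separate runs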;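 further: compound exposure lasted between 18 and 24 h rather than exactly 24 h; 100% = carrier-treated control wells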); conditions: SK-BR-3 viability, CellTiter-Glo luminescence, at 10 µM, stronger effect = lower value
[2] = HUVEC growth inhibition – cell-based, human, primary screen (AID 575;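 active means viability at or below 30% in both replicate assays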;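 further: 100% = median of untreated cell wells with 0.1% DMSO on each plate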); conditions: HUVEC proliferation, CellTiter-Glo luminescence, 72 h; at 10 µM; stronger effect = lower value
How it was run: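 Test system: HUVEC primary cells. Quantity: 1250 endothelial cells in each well. Dosing: single-point 10 µM, DMSO 0.1% final. Incubation: 72 h treatment at 37 °C. Measured by: CTG luminescence. Control set: DMSO cell controls and MePR drug controls. Plate: collagen-coated 384-well format.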

[3] = growth inhibitors of H69AR lung tumor, primary screen, human, duplicate replicates (AID 580); conditions: H69AR lung tumor cells viability, ATP luminescence, 72 h; at 10 µM; stronger effect = lower value;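 further: 100% = mean luminescence of untreated wells and 0% = no signal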
[4] = reversal of MRP1-mediated doxorubicin resistance, pilot screen, H69AR cells, doxorubicin co-treatment (AID 601;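 active means viability loss from added drug above about 55%, and viability with drug at most 40%, in both replicates, limit read from the data, passing the limit was not always enough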); conditions: CellTiter-Glo, 72 h, at 10 µM; for differential viability (reversal): stronger effect = higher value
[5] = 384-well plate pilot, post-Golgi transport modulator project, inhibition of yeast transport mutant growth (AID 636; in the data active means inhibition above about 31%); conditions: absorbance 615 nm, about 18 h, stronger effect = higher value
[6] = growth suppression of yeast trafficking mutant, preliminary HTS, modulators of trafficking downstream of Golgi apparatus project, 1536-format plate, OD 615 nm (AID 637; in the data active means inhibition above about 30%); conditions: yeast transport mutant growth, absorbance 615 nm, 18 h; stronger effect = higher value
[7] = H69AR cells + 2 uM doxorubicin, measured here: viability with 2 uM doxorubicin, stronger effect = lower value
[8] = H69AR cells, compound alone cytotoxicity

Compound	viability [1]	viability [2]	viability [3]	differential viability (reversal) ([4]; H69AR cells + 2 uM doxorubicin)	viability [4, 7] [%]	viability [4, 8] [%]	inhibition [5]	inhibition [6]
Cc1noc(C)c1CSc1nc2ccccc2s1	82% (inactive)	80.8% (inactive)	67.8% (inactive)	-3.12% (inactive)	70.9	67.8	-1.43% (inactive)	-4.1% (inactive)
COc1ccc(OC)c(S(=O)(=O)N2CCC(C(=O)NCc3ccccc3OC)CC2)c1	101% (inactive)	97.5% (inactive)	103% (inactive)	-0.525% (inactive)	103	103	0.55% (inactive)	-4.03% (inactive)
COc1cc(C(=O)Nc2cc(C)ccn2)cc(OC)c1OC	90% (inactive)	89.5% (inactive)	97.5% (inactive)	17.6% (inactive)	79.9	97.5	0.55% (inactive)	-6.13% (inactive)
Cc1cc(C(=O)Nc2cccnc2)no1	99% (inactive)	101% (inactive)	98.3% (inactive)	0.295% (inactive)	98	98.3	3.78% (inactive)	-2.18% (inactive)
COc1ccc(C(O)C(CN2CCOCC2)c2ccccc2)cc1F (centres undefined)	107% (inactive)	109% (inactive)	103% (inactive)	4.89% (inactive)	97.8	103	-0.26% (inactive)	1.64% (inactive)
CCc1cccc2c3c([nH]c12)C(CC)(CC(=O)O)OCC3 (centres undefined)	113% (inactive)	72% (inactive)	100% (inactive)	1.21% (inactive)	99.1	100	1.56% (inactive)	0.67% (inactive)
CC1CC(C)CN(CC(=O)Nc2ccc(S(N)(=O)=O)cc2)C1 (centres undefined)	96% (inactive)	96.9% (inactive)	84.9% (inactive)	2.1% (inactive)	82.8	84.9	3.29% (inactive)	-2.58% (inactive)
CCCC(=O)Nc1cnc(NC(=O)c2cccc(F)c2)cc1C	86% (inactive)	90.3% (inactive)	88.7% (inactive)	6.15% (inactive)	82.6	88.7	2.47% (inactive)	2.95% (inactive)
CCCC1O[C@@H]2C[C@H]3[C@@H]4CCC5=CC(=O)C=C[C@]5(C)[C@H]4[C@@H](O)C[C@]3(C)[C@]2(C(=O)CO)O1 (some centres undefined)	109% (inactive)	82.4% (inactive)	79.6% (inactive)	0.52% (inactive)	79.1	79.6	1.04% (inactive)	-3.83% (inactive)
O=C(CSc1nccn1Cc1ccccc1)Nc1nccs1	90% (inactive)	98.6% (inactive)	108% (inactive)	6.88% (inactive)	101	108	-0.26% (inactive)	1.48% (inactive)
COC(=O)c1ccc2c(=O)n(CC3CCCO3)c(=S)[nH]c2c1 (centres undefined)	84% (inactive)	106% (inactive)	86.2% (inactive)	2.35% (inactive)	83.9	86.2	-8.36% (inactive)	4.19% (inactive)
COCCNC(=O)c1snc2ccc(Cl)cc12	89% (inactive)	83.4% (inactive)	102% (inactive)	10.2% (inactive)	91.5	102	4.42% (inactive)	4.43% (inactive)
Cc1cnc(C(=O)Nc2nnc(C(C)C)s2)cn1	113% (inactive)	113% (inactive)	87.4% (inactive)	6.11% (inactive)	81.2	87.4	-0.26% (inactive)	-1.97% (inactive)
Cc1ccc(-c2nnc3c4ccccc4c(C)nn23)cc1NC(=O)c1ccco1	81.5% (inactive)	98.2% (inactive)	91.8% (inactive)	-3.85% (inactive)	95.7	91.8	-5.27% (inactive)	6.51% (inactive)
O=C(Nc1ccccc1)N(CCCN1CCOCC1)Cc1cc2cc3c(cc2[nH]c1=O)OCCO3	96% (inactive)	82.3% (inactive)	67.6% (inactive)	2.71% (inactive)	64.9	67.6	2.13% (inactive)	3.45% (inactive)
O=C(O)c1ccc(S(=O)(=O)Cc2ccccc2)cc1	95% (inactive)	102% (inactive)	87.3% (inactive)	-7.88% (inactive)	95.2	87.3	-3.29% (inactive)	1.45% (inactive)
Cc1csc(NC(=O)c2cccs2)n1	119% (inactive)	93.9% (inactive)	89.7% (inactive)	3.83% (inactive)	85.8	89.7	-1.43% (inactive)	1.48% (inactive)
CN(C)C(=O)CSc1nnc2sc3ccccc3n12	71% (inactive)	105% (inactive)	89.2% (inactive)	-6.11% (inactive)	95.3	89.2	-8.63% (inactive)	1.82% (inactive)
CN(C)c1ccc(C2C3=C(CCCC3=O)OC3=C2C(=O)CCC3)cc1	90% (inactive)	97% (inactive)	92.5% (inactive)	2.78% (inactive)	89.7	92.5	-5.73% (inactive)	-2.18% (inactive)
Cc1ccc(-n2ncc3c(=O)n(CC(=O)NCc4ccco4)cnc32)cc1	105% (inactive)	76.5% (inactive)	81.3% (inactive)	-12.3% (inactive)	93.6	81.3	1.92% (inactive)	1.77% (inactive)
COCCCN1C(=O)C(=O)/C(=C(/O)c2ccc(OC)cc2)C1c1ccc(O)c(OC)c1 (centres undefined)	104% (inactive)	109% (inactive)	103% (inactive)	6.55% (inactive)	96.9	103	-2.53% (inactive)	-1.45% (inactive)
CCC(=O)Nc1cc(Cl)ccc1N1CCN(C(=O)CC)CC1	70% (inactive)	92.6% (inactive)	88.5% (inactive)	3.43% (inactive)	85	88.5	-4.66% (inactive)	0.73% (inactive)
CCOC(=O)c1ccc(COC(=O)c2cc3ccccc3oc2=O)o1	114% (inactive)	114% (inactive)	114% (inactive)	20.8% (inactive)	93.1	114	-5.89% (inactive)	0.65% (inactive)
CCN(C(=O)c1cccs1)c1nnc(-c2ccncc2)s1	105% (inactive)	120% (inactive)	92.5% (inactive)	7.03% (inactive)	85.5	92.5	-3.33% (inactive)	2.91% (inactive)

Compound	viability [1]	viability [2]	viability [3]	differential viability (reversal) ([4]; H69AR cells + 2 uM doxorubicin)	viability [4, 7] [%]	viability [4, 8] [%]	inhibition [5]	inhibition [6]
CCCCn1cnc2c(c1=O)c1nc3ccccc3nc1n2Cc1ccc2c(c1)OCO2	85% (inactive)	85.9% (inactive)	68.9% (inactive)	-5.45% (inactive)	74.3	68.9	-5.14% (inactive)	-1.82% (inactive)
COc1cc(NC(=O)CSCc2cnn(-c3ccccc3)c2-n2cccc2)cc(OC)c1	103% (inactive)	67.9% (inactive)	80.6% (inactive)	5.25% (inactive)	75.3	80.6	-4.46% (inactive)	-4.18% (inactive)
Cc1cccc(C)c1OCC(=O)Nc1cccc(NC(=O)c2ccco2)c1	97% (inactive)	71.2% (inactive)	84.6% (inactive)	1.53% (inactive)	83.1	84.6	-3.29% (inactive)	-0.16% (inactive)
O=C(NCc1ccco1)c1cc2sccc2n1Cc1ccccc1	131% (inactive)	97.3% (inactive)	71.2% (inactive)	-18.5% (inactive)	89.7	71.2	3.01% (inactive)	14.2% (inactive)
NC(=O)c1c(NC(=O)Cc2cccs2)sc2c1CCC2	103% (inactive)	97.3% (inactive)	94.3% (inactive)	3.05% (inactive)	91.3	94.3	-0.27% (inactive)	-6.94% (inactive)
O=C(NCc1cccs1)c1cc2c(s1)CS(=O)(=O)C2	116% (inactive)	101% (inactive)	98.1% (inactive)	4.27% (inactive)	93.8	98.1	-4% (inactive)	-1.64% (inactive)
CCc1ccc(NC(=O)CS(=O)CC(=O)NC(C)CCc2ccco2)cc1 (centres undefined)	120% (inactive)	93.1% (inactive)	106% (inactive)	11.5% (inactive)	94.3	106	-1.56% (inactive)	-4.59% (inactive)
CN(C)CCCN1c2ccccc2CCc2ccc(Cl)cc21	78% (inactive)	5.55% (active)	65.2% (inactive)	12% (inactive)	53.2	65.2	-0.26% (inactive)	1.17% (inactive)
O=C(NCc1ccco1)c1ccc2c(=O)n(CC3CCCO3)c(=S)[nH]c2c1 (centres undefined)	94% (inactive)	76% (inactive)	94.4% (inactive)	7.56% (inactive)	86.9	94.4	-2.73% (inactive)	-0.66% (inactive)
OC[C@H]1O[C@@H](n2cnc3c(Nc4ccccc4)ncnc32)[C@H](O)[C@@H]1O	95% (inactive)	71.9% (inactive)	84.4% (inactive)	2.24% (inactive)	82.1	84.4	-2.34% (inactive)	1.17% (inactive)
O=C(c1cnn2c(C(F)F)cc(-c3ccccc3)nc12)N1CCN2CCCC2C1 (centres undefined)	103% (inactive)	103% (inactive)	79.1% (inactive)	-1.71% (inactive)	80.8	79.1	-4.79% (inactive)	1.82% (inactive)
COc1cccc(-c2nnn(CC(=O)O)n2)c1	149% (inactive)	100% (inactive)	91% (inactive)	1.7% (inactive)	89.3	91	-1.43% (inactive)	1.97% (inactive)
O=C(c1ccc(S(=O)(=O)N2CCC(c3nc4ccccc4s3)CC2)cc1)N1CCOCC1	97% (inactive)	100% (inactive)	71.4% (inactive)	-28.7% (inactive)	100	71.4	-5.34% (inactive)	3.64% (inactive)
CN(CC(=O)Nc1ccc(F)c(Cl)c1)S(=O)(=O)c1cccc2nsnc12	99% (inactive)	74.3% (inactive)	90.1% (inactive)	8.32% (inactive)	81.8	90.1	-2.3% (inactive)	-1.09% (inactive)
O=C(O)C1CCCN1C(=O)c1cccs1 (centres undefined)	114% (inactive)	88.3% (inactive)	103% (inactive)	3.11% (inactive)	100	103	3.15% (inactive)	-2.58% (inactive)
CCCCNC(=O)CSc1nc2ccc(N3CCOCC3)cc2c(=O)n1CCc1ccccc1	95.5% (inactive)	70.1% (inactive)	69.3% (inactive)	18.1% (inactive)	51.3	69.3	-7.16% (inactive)	4.13% (inactive)
Cc1ccc(NC(=O)CSC2=C(C#N)C(c3ccc4c(c3)OCO4)CC(=O)N2)cc1C (centres undefined)	64% (inactive)	92.9% (inactive)	88.6% (inactive)	-4.82% (inactive)	93.4	88.6	7.7% (inactive)	-2.55% (inactive)
CS(=O)(=O)N(CC(=O)Nc1ccc2c(c1)OCO2)Cc1ccc(Cl)cc1	70% (inactive)	88.5% (inactive)	95% (inactive)	-7.89% (inactive)	103	95	-6.58% (inactive)	2.73% (inactive)
CC(C)(C)c1nnc(NC(=O)C2CCN(c3ncccn3)CC2)s1	105% (inactive)	115% (inactive)	101% (inactive)	14.3% (inactive)	86.6	101	-4.03% (inactive)	-0.82% (inactive)
c1ccc(CSc2nnc(-c3cccs3)n2Cc2ccco2)cc1	86% (inactive)	90.3% (inactive)	83.2% (inactive)	-0.12% (inactive)	83.4	83.2	1.37% (inactive)	-0.65% (inactive)
COc1ccc2cnn(-c3ccccc3C)c(=O)c2c1OC	88% (inactive)	85.5% (inactive)	106% (inactive)	-1.29% (inactive)	108	106	-3.24% (inactive)	0.55% (inactive)
Cc1ccc2nc(-c3ccccn3)cc(C(=O)N3CCN(c4ncccn4)CC3)c2c1	100% (inactive)	102% (inactive)	77.8% (inactive)	-5.74% (inactive)	83.5	77.8	-2.7% (inactive)	0.91% (inactive)
CN1[C@@H](CC(=O)c2ccccc2)CCC[C@H]1C[C@H](O)c1ccccc1	63% (inactive)	81.4% (inactive)	84.1% (inactive)	-4.62% (inactive)	88.7	84.1	1.95% (inactive)	0.67% (inactive)
CN(C)c1nc(N(C)C)nc(N(C)C)n1	95% (inactive)	106% (inactive)	96.8% (inactive)	-2.79% (inactive)	99.6	96.8	-1.69% (inactive)	-2.67% (inactive)

From PubChem BioAssay
